# “Also recorded” adds a separate entry of the source.
# B1: MucA: anti-sigma factor; free MucA as competitor of resin-bound MucA (protein, UniProt P38107 1-194, looked up)
# Sigma factor AlgU negative …: MSREALQETLSAVMDNEADELELRRVLAACGEDAELRSTWSRYQLARSVMHREPTLPKLDIAAAVSAALADEAAPPKAEKGPWRMVGRLAVAASVTLAVLAGVRLYNQNDALPQMAQQGTTPQIALPQVKGPAVLAGYSEEQGAPQVITNSSSSDTRWHEQRLPIYLRQHVQQSAVSGTESALPYARAASLENR
# B2: MucB: competes for MucA binding and can inhibit this cleavage (protein, UniProt P38108 22-316, looked up)
# Sigma factor AlgU regulatory …: ADASDWLNRLAEADRQNSFQGTFVYERNGSFSTHEIWHRVESDGAVRERLLQLDGARQEVVRVDGRTQCISGGLADQLADAQLWPVRKFDPSQLASWYDLRLVGESRVAGRPAVVLAVTPRDQHRYGFELHLDRDTGLPLKSLLLNEKGQLLERFQFTQLNTGAAPAEDQLQAGAECQVVGPAKADGEKTVAWRSEWLPPGFTLTRSFMRRSPVTPDPVACLTYGDGLARFSVFIEPLHGAMVGDARSQLGPTVVVSKRLQTDDGGQMVTVVGEVPLGTAERVALSIRPEAAAQK
# How the values were obtained:
# [1] = tested on: AlgW (substrate 35S-MucA, inhibitor MucB); experiment: AlgW cleavage of 35S-MucA in the presence of MucB; assay type: biochemical, Pseudomonas aeruginosa; conditions: for MucA cleavage level relative to WVF and AlgW alone (no MucB): Figs. 4B vs 4D, CupB5 peptide + WVF + MucB; for antagonism / relief of MucB inhibition in vitro: summary statement, WVF-activated AlgW cleavage of MucA with MucB
# [2] = tested on: AlgW (substrate 35S-MucA); experiment: WVF-activated AlgW cleavage of 35S-MucA with or without CupB5 peptides; assay type: biochemical, Pseudomonas aeruginosa; conditions: Fig. 5C; GYYYTVV 300 μM, increasing WVF, fixed MucA (50 μM)
# Procedure, shortened: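 Ni-NTA-purified AlgW (0.5 μM trimer) cleaved 35S-MucA (50 μM) across a range of WVF peptide concentrations, with or without CupB5 peptides (300 μM). Protease addition started the reactions; cold 10% TCA quenched them at timed points. Acid-soluble products were scintillation-counted against total radioactivity, and rates were divided by substrate and enzyme concentrations. Values were averages ± SEM (n=2), fitted to rate = basal + Vmax/(1 + (Kact/[peptide])h).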
# MucB [3] = experiment: MucB oligomerization, gel-filtration chromatography; assay type: binding, Pseudomonas aeruginosa; conditions: Fig. S2
# MucB [4] = conditions: ref Lima et al., 2013; cited from earlier work
# [5] = tested on: P. aeruginosa strain PAO1 and derivatives; experiment: Alginate production and mucoid phenotype on plasmid overexpression of proteins; assay type: cell-based, Pseudomonas aeruginosa; conditions: Fig. 6A, 6B; for alginate production in PAO1-VE2 on plasmid-mediated overproduction: PAO1-VE2 (mucE overexpressed); for alginate production in PAO1-VE22 on plasmid-mediated overproduction: PAO1-VE22 (cupB5 overexpressed), 0.1% L-arabinose, 37°C, 24 h
Molecule,MucA cleavage level relative to WVF and AlgW alone (no MucB) [1],antagonism / relief of MucB inhibition in vitro [1],alginate production in PAO1-VE2 on plasmid-mediated overproduction [5],alginate production in PAO1-VE22 on plasmid-mediated overproduction [5],also measured
GYYYT,approximately one-third,did antagonize MucB inhibition in vitro; also recorded: only partially relieve MucB inhibition in vitro,–,–,"potency and cooperativity of activation, GYYYT vs GYYYTVV ([1]; Fig. 4D, WVF 150 μM, MucB present): occurred at lower peptide concentrations and was less cooperative as judged by the Hill constant than activation by the GYYYTVV peptide"
GYYYTVV,approximately one-third,antagonized MucB inhibition in vitro; also recorded: only partially relieve MucB inhibition in vitro,–,–,change in maximum rate of MucA cleavage on adding CupB5 peptide [2]: increased almost two-fold; change in MucB elution / conversion of MucB dimers to tetramers (MucB [3]): no substantial change in elution during gel-filtration chromatography; also recorded: did not convert MucB dimers into tetramers
Lipopolysaccharides,–,–,–,–,binding to MucB and displacement of MucA (MucB [4]): bind MucB and competitively displace MucA
B1,–,–,decreased alginate production in PAO1-VE2,as did plasmid-mediated overproduction of MucA,–
B2,–,–,decreased alginate production in PAO1-VE2,plasmid-mediated MucB overproduction had this effect,–

# — article PMC4116675 (Molecular microbiology, 2014)
